Experimental findings from ChEMBL document CHEMBL1944559, “Phosphodiesterase inhibitors. Part 3: Design, synthesis and structure-activity relationships of dual PDE3/4-inhibitory fused bicyclic heteroaromatic-dihydropyridazinones with anti-inflammatory and bronchodilatory activity” (Bioorg Med Chem, 2012) are described below.

The target of experiment [1] is T1, cGMP-inhibited 3',5'-cyclic phosphodiesterase 3A (Homo sapiens, UniProt Q14432). The experiment in a line: Inhibition of human PDE3A catalytic domain. The procedure, abridged:
(§1)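 IC50 determined in enzyme inhibition assays on the core catalytic domains of PDE3A and PDE4B, following previously reported protocols, from at least three experiments; roflumilast run as positive control.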

The target in experiment [2] is T1, cGMP-inhibited 3',5'-cyclic phosphodiesterase 3A. Briefly: Ratio of KCA-1450 IC50 to compound IC50 for human PDE3A catalytic domain.
In experiment [3] the test system is Cavia porcellus. Briefly: Inhibition of histamine-induced bronchoconstriction in Hartley guinea pig at 0.1 mg/kg, iv administered 30 mins prior histamine challenge. Type of experiment: functional. The procedure, abridged: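 Guinea pigs given compound iv at 0.1 mg/kg before histamine challenge; bronchoconstriction measured by an established procedure; result expressed as % inhibition of constriction relative to control.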

In experiment [4] the test system is Rattus norvegicus. Briefly: Antiinflammatory activity in Wistar rat assessed as inhibition of LPS-induced TNFalpha release at 1 mg/kg, po. It counts as functional.
The target in experiment [5] is T2, 3',5'-cyclic-AMP phosphodiesterase 4B (Homo sapiens, UniProt Q07343). Briefly: Ratio of KCA-1450 IC50 to compound IC50 for human PDE4B catalytic domain.
Experiment [6] concerns Cavia porcellus. Briefly: Inhibition of histamine-induced bronchoconstriction in Hartley guinea pig at 1 mg/kg, po administered 30 mins prior histamine challenge. Type of experiment: functional. The procedure, abridged: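 Oral dosing at 1 mg/kg in guinea pigs before histamine challenge, by an established procedure; scored against control as ++ (≥70% inhibition of bronchoconstriction) or + (30–69%).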

For experiment [7], the target named is T2, 3',5'-cyclic-AMP phosphodiesterase 4B. The experiment in a line: Inhibition of human PDE4B catalytic domain. The procedure, abridged: as §1

T2 sequence (Q07343 whole entry, the tested form may be a part): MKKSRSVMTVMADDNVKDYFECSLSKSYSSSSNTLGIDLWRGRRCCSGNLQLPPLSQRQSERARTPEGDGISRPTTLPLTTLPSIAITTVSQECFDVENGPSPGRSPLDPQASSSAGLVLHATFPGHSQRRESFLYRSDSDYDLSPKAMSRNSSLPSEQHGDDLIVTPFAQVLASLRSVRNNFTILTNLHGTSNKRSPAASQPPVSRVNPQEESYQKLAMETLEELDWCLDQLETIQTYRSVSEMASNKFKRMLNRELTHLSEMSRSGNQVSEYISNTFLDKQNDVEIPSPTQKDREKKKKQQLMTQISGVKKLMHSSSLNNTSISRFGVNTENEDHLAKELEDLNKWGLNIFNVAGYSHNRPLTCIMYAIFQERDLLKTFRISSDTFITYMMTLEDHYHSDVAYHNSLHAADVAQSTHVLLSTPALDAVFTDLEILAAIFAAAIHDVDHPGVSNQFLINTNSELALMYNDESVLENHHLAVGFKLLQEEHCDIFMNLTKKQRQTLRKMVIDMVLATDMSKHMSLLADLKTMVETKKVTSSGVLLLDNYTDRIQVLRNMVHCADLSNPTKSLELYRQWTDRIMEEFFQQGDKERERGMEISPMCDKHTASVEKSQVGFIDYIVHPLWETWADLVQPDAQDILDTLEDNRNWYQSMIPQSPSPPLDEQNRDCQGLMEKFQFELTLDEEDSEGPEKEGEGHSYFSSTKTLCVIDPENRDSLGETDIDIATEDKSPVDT
T1 sequence (Q14432 whole entry, the tested form may be a part): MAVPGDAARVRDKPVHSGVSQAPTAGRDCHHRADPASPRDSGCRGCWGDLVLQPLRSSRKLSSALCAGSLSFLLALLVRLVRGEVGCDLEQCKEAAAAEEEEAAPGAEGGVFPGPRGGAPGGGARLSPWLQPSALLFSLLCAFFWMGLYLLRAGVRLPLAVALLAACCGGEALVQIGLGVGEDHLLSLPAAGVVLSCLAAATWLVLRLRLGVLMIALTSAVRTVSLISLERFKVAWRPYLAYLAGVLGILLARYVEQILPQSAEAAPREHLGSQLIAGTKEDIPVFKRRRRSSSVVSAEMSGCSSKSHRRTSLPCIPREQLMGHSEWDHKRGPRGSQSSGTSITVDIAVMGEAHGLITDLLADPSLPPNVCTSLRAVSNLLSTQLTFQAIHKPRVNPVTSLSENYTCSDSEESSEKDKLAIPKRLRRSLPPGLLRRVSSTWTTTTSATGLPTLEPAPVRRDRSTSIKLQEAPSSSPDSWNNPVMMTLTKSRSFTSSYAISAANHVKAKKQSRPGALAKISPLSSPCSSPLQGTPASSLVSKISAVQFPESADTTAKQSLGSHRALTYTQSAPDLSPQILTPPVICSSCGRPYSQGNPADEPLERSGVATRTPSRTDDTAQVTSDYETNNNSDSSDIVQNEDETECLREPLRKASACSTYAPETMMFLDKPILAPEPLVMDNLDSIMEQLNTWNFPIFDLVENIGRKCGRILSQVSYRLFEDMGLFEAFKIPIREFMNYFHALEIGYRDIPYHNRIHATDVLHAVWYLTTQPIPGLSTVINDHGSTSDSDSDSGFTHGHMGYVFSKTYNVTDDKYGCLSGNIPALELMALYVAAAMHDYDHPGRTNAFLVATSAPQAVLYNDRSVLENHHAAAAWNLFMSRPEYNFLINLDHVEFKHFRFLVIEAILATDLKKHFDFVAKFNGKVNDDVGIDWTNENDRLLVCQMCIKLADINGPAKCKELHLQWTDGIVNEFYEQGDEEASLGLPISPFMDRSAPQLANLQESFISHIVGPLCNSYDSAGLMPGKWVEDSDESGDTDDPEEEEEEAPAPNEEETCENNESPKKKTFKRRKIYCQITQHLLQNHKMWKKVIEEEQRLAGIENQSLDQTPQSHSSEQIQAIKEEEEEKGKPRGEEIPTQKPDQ

What is called IC50 is the point on the concentration scale where inhibition reaches its midpoint. What is called inhibition in vivo is the change of the read-out against control, counted positive when it falls. As to `COc1ccc(C2=NNC(=O)CC2C)c2sc(C(F)(F)F)nc12` (racemic), the values for the IC50 in experiment [1] and in experiment [7] were 150 nM and 21 nM, respectively. Further, the Ratio IC50 in experiment [2] is 16; in experiment [5], 3. In experiment [3], this molecule had an inhibition in vivo at 0.1 mg/kg of 97%. Also, the inhibition in vivo at 1 mg/kg was 80% in experiment [4] and no less than 70% in experiment [6].

As for `COc1ccc(C2=NNC(=O)CC2C)c2nc(C(F)(F)F)nn12` (racemic), the figures for the IC50 in experiment [1] and in experiment [7] were 10200 nM and 430 nM, respectively.

For the molecule `CCc1cc2c(C3=NNC(=O)CC3C)ccc(OC)n2c1` (racemic), the results for the IC50 in experiment [1] and in experiment [7] were 20700 nM and 3490 nM, respectively.

Regarding `COc1ccc(C2=NNC(=O)CC2C)c2oc(C(F)(F)F)nc12` (racemic), the IC50 in experiment [1] amounted to 5740 nM; in experiment [7], 1010 nM.

`COc1ccc(C2=NNC(=O)CC2C)c2nc(C(F)(F)F)oc12` (racemic): the figures for the half-inhibitory concentration (IC50) in experiment [1] and in experiment [7] were 6430 nM and 1520 nM, respectively.

For the molecule `COc1ccc(C2=NNC(=O)CC2C)c2cc(C(F)(F)F)sc12` (racemic), the values for the IC50 in experiment [1] and in experiment [7] were 2850 nM and 280 nM, respectively. This molecule displayed an inhibition in vivo at 0.1 mg/kg in experiment [3] of 17%.

In the case of `COc1ccc(C2=NNC(=O)CC2C)c2ccc(C(F)(F)F)nc12` (racemic), the IC50 in experiment [1] worked out at 970 nM; in experiment [7], 350 nM. Further, the Ratio IC50 in experiment [2] came to 2.5. The same molecule registered an inhibition in vivo at 0.1 mg/kg in experiment [3] of 99%. The inhibition in vivo at 1 mg/kg in experiment [4] is 68%; in experiment [6], no less than 70%.

For the molecule `COc1ccc(C2=NNC(=O)CC2C)c2cc(C(F)(F)F)oc12` (racemic), the IC50 in experiment [1] was 19800 nM; in experiment [7], 380 nM.

For `COc1ccc(C2=NNC(=O)CC2C)c2[nH]c(C(F)(F)F)nc12` (racemic), the IC50 is 22200 nM in experiment [1] and 300 nM in experiment [7].

`COc1ccc(C2=NNC(=O)CC2C)n2cc(C(F)(F)F)nc12` (racemic): the figures for the IC50 in experiment [1] and in experiment [7] were 1450 nM and 260 nM, respectively. The molecule further registered an inhibition in vivo at 0.1 mg/kg in experiment [3] of 99%. The results for the inhibition in vivo at 1 mg/kg in experiment [4] and in experiment [6] were 62% and greater than 30%, respectively.
